Data: ChEMBL document CHEMBL4229460, “Design and biological evaluation of novel hybrids of 1, 5-diarylpyrazole and Chrysin for selective COX-2 inhibition” (Bioorg Med Chem, 2018)

Columns and labels:
HEK-293T = test: Cytotoxicity against human 293T cells after 48 hrs by MTT assay; assay type: cell-based
[1] = molecular target: T1, Prostaglandin G/H synthase 2 (Homo sapiens, UniProt P35354); test: Inhibition of COX2 (unknown origin) using arachidonic acid as substrate pretreated for 10 mins followed by substrate addition and measured after 2 mins by ELISA
T1 sequence (P35354 whole entry): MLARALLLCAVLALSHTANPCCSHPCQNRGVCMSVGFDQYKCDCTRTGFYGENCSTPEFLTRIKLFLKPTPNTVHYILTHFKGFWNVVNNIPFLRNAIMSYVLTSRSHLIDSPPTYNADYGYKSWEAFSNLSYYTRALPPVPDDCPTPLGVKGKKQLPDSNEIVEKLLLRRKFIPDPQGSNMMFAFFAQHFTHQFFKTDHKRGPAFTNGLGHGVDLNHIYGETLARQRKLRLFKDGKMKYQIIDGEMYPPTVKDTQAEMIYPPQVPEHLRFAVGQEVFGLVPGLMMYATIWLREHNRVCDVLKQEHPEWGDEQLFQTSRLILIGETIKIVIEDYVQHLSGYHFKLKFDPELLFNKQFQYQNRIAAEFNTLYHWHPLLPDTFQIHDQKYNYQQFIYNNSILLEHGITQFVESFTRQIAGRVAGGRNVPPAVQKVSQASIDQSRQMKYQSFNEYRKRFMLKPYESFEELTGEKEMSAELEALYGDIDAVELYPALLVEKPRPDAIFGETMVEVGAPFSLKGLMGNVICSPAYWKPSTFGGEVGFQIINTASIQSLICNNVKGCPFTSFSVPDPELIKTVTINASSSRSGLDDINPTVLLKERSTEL

B16-F10 = test: Antiproliferative activity against mouse B16F10 cells after 48 hrs by MTT assay; assay type: functional, cell-based; conditions: B16-F10, 48 h
Procedure, shortened: (§1)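 Cells kept in DMEM with 10% FBS, penicillin/streptomycin, 37 °C, 5% CO₂. Seeded at 5 × 10⁴ cells/well and allowed to adhere 12 h. Exposed to 0, 0.1, 1, 10 and 100 μM (final) for 48 h. Viability read by MTT reduction at OD 570 nm with 630 nm reference. IC50 reported as mean ± SD of three independent experiments.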

MCF7 = test: Antiproliferative activity against human MCF7 cells after 48 hrs by MTT assay; assay type: functional, cell-based; conditions: MCF7, 48 h
HeLa = test: Antiproliferative activity against human HeLa cells after 48 hrs by MTT assay; assay type: functional, cell-based
[2] = molecular target: Prostaglandin G/H synthase 1 (Homo sapiens, UniProt P23219); test: Inhibition of COX1 (unknown origin) using arachidonic acid as substrate pretreated for 10 mins followed by substrate addition and measured after 2 mins by ELISA; assay type: ADME
Sequence of Prostaglandin G/H synthase 1 (P23219 whole entry): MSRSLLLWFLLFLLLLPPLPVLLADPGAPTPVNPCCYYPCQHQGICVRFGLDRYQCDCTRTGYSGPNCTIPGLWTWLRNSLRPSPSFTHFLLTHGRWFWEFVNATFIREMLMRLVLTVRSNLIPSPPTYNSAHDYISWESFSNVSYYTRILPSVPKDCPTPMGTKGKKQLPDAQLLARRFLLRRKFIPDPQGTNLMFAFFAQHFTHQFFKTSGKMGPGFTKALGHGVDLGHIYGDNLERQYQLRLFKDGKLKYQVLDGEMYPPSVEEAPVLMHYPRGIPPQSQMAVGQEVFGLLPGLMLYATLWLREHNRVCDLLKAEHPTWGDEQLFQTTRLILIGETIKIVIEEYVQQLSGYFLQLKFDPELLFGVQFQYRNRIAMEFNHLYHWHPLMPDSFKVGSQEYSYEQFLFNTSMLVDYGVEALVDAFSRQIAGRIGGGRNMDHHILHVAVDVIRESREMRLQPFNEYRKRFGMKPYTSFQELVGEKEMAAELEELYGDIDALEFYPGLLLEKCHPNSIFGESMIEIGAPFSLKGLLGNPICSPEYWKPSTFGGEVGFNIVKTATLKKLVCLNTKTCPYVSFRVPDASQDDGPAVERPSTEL

A549 = test: Antiproliferative activity against human A549 cells after 48 hrs by MTT assay; assay type: functional, cell-based; conditions: A549, 48 h; procedure, shortened: as §1
Homo sapiens = species: Homo sapiens; test: Selectivity index, ratio of IC50 for COX1 (unknown origin) to ratio of IC50 for COX2 (unknown origin)
Procedure, shortened: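 Enzyme ELISA kit: COX-1 or COX-2 preincubated with compound at 0, 1, 10 or 100 μM for 10 min at 37 °C in 0.1 M Tris-HCl pH 8.0, 5 mM EDTA, 2 mM phenol, 1 μM heme. Started with 100 μM arachidonic acid for 2 min at 37 °C, stopped with 1 M HCl. PGH₂ reduced by stannous chloride; PGF2α read by enzyme immunoassay at 450 nm. Index taken as the ratio of the COX IC50 values.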

Row | IC50 [1] [µM] | IC50 (B16-F10) [µM] | IC50 (MCF7) [µM] | IC50 (HeLa) [µM] | IC50 [2] [µM] | IC50 (A549) [µM] | Ratio IC50 (Homo sapiens) | Compound | IC50 (HEK-293T) [µM]
1 | 4.8 | 3.85 | 22 | 25.5 | 49.6 | 8.17 | 10.3 | Cc1ccc(-n2nc(COC(=O)COc3cc(O)c4c(=O)cc(-c5ccccc5)oc4c3)cc2-c2cccc(Cl)c2)cc1 | 161
2 | – | 17.4 | 25.7 | 25.1 | – | 47.8 | – | O=c1cc(-c2ccccc2)oc2cc(O)cc(O)c12 [CHRYSIN] | 319
3 | 4.43 | 7.86 | 32.9 | 1.75 | 44.8 | 4.71 | 10.1 | O=C(COc1cc(O)c2c(=O)cc(-c3ccccc3)oc2c1)OCc1cc(-c2cccc(Cl)c2)n(-c2ccccc2)n1 | 188
4 | 1.36 | 2.85 | 10.8 | 1.95 | 39.1 | > 100 | 28.7 | Cc1cccc(-c2cc(COC(=O)COc3cc(O)c4c(=O)cc(-c5ccccc5)oc4c3)nn2-c2ccccc2)c1 | 316
5 | – | 19.2 | 26.8 | 15.7 | – | 16.1 | – | Cc1ccc(-c2cc(C(F)(F)F)nn2-c2ccc(S(N)(=O)=O)cc2)cc1 [CELECOXIB] | 225
6 | 2.84 | 65.8 | 17.8 | > 100 | 30.2 | 4.62 | 10.6 | Cc1ccc(-n2nc(COC(=O)COc3cc(O)c4c(=O)cc(-c5ccccc5)oc4c3)cc2-c2ccc(F)cc2)cc1 | 265
7 | 1.77 | 4.95 | 23.4 | 4.06 | 27.6 | 32.1 | 15.6 | Cc1cccc(-c2cc(COC(=O)COc3cc(O)c4c(=O)cc(-c5ccccc5)oc4c3)nn2-c2ccc(Cl)cc2)c1 | 162
8 | 0.54 | 1.76 | 7.1 | 2.72 | 41.3 | 10.6 | 75.9 | COc1ccc(-c2cc(COC(=O)COc3cc(O)c4c(=O)cc(-c5ccccc5)oc4c3)nn2-c2ccccc2)cc1 | 257
9 | 0.35 | 12.4 | > 100 | 5.65 | 46.4 | 12.7 | 132 | COc1ccc(-c2cc(COC(=O)COc3cc(O)c4c(=O)cc(-c5ccccc5)oc4c3)nn2-c2ccc(Cl)cc2)cc1 | 290
10 | 3.53 | 10.8 | 9.02 | 2.81 | 43.2 | 40.2 | 12.2 | O=C(COc1cc(O)c2c(=O)cc(-c3ccccc3)oc2c1)OCc1cc(-c2cccc(F)c2)n(-c2ccccc2)n1 | 197
11 | 1.08 | 32.1 | 2.96 | 24.7 | 39.5 | 22.7 | 36.5 | Cc1ccc(-n2nc(COC(=O)COc3cc(O)c4c(=O)cc(-c5ccccc5)oc4c3)cc2-c2ccc(Br)cc2)cc1 | 278
12 | 4.79 | 6.53 | 8.01 | 4.33 | 41.1 | 6.68 | 8.58 | O=C(COc1cc(O)c2c(=O)cc(-c3ccccc3)oc2c1)OCc1cc(-c2cccc(C(F)(F)F)c2)n(-c2ccccc2)n1 | 271
13 | 2.12 | 20.8 | > 100 | 2.67 | > 50 | 3.68 | > 23 | Cc1ccc(-n2nc(COC(=O)COc3cc(O)c4c(=O)cc(-c5ccccc5)oc4c3)cc2-c2ccc(Cl)cc2)cc1 | 299
14 | 2.2 | 1.57 | 3.47 | 2.41 | 32.9 | 3.23 | 13.1 | O=C(COc1cc(O)c2c(=O)cc(-c3ccccc3)oc2c1)OCc1cc(-c2ccccc2)n(-c2ccccc2)n1 | 173
15 | 1.44 | 17.6 | 7.86 | 12.4 | 40.9 | 4.69 | 28.4 | Cc1ccc(-c2cc(COC(=O)COc3cc(O)c4c(=O)cc(-c5ccccc5)oc4c3)nn2-c2ccc(Cl)cc2)cc1 | 222
16 | 0.422 | 5.73 | 3.94 | > 100 | 36.8 | 4.34 | 87.3 | O=C(COc1cc(O)c2c(=O)cc(-c3ccccc3)oc2c1)OCc1cc(-c2cccc(Cl)c2)n(-c2ccc(Cl)cc2)n1 | 272
17 | 2.54 | 6.24 | 3.82 | > 100 | > 50 | 12 | > 20 | O=C(COc1cc(O)c2c(=O)cc(-c3ccccc3)oc2c1)OCc1cc(-c2ccc(F)cc2)n(-c2ccccc2)n1 | 187
18 | 2.12 | > 100 | 8.48 | 6.67 | 43.2 | 3.58 | 20.4 | O=C(COc1cc(O)c2c(=O)cc(-c3ccccc3)oc2c1)OCc1cc(-c2ccc(Br)cc2)n(-c2ccccc2)n1 | 316
19 | 0.93 | 2.59 | 5.43 | 4.78 | 45 | 4.49 | 48.4 | Cc1ccc(-c2cc(COC(=O)COc3cc(O)c4c(=O)cc(-c5ccccc5)oc4c3)nn2-c2ccccc2)cc1 | 315
20 | 5.02 | 7.61 | 22.2 | 6.06 | 27.9 | > 100 | 5.56 | Cc1ccc(-n2nc(COC(=O)COc3cc(O)c4c(=O)cc(-c5ccccc5)oc4c3)cc2-c2ccc(Cl)c(Cl)c2)cc1 | 273
21 | 0.42 | 3.51 | 3.23 | 2.87 | 41.2 | 2.87 | 96 | Cc1ccc(-c2cc(COC(=O)COc3cc(O)c4c(=O)cc(-c5ccccc5)oc4c3)nn2-c2ccc(C)cc2)cc1 | 197
22 | 4.33 | 9.85 | 11 | 6.61 | 32.9 | 8.02 | 7.61 | O=C(COc1cc(O)c2c(=O)cc(-c3ccccc3)oc2c1)OCc1cc(-c2ccc(C(F)(F)F)cc2)n(-c2ccccc2)n1 | 162
23 | 5.94 | 21.7 | 12.6 | 30.9 | 33.8 | > 100 | 5.68 | O=C(COc1cc(O)c2c(=O)cc(-c3ccccc3)oc2c1)OCc1cc(-c2cccc([N+](=O)[O-])c2)n(-c2ccccc2)n1 | 348
24 | 1.19 | 4.33 | 3.25 | 1.31 | 32.2 | 11.6 | 27 | Cc1ccc(-n2nc(COC(=O)COc3cc(O)c4c(=O)cc(-c5ccccc5)oc4c3)cc2-c2cccc(C)c2)cc1 | 398
25 | 6.83 | 6.44 | 3.29 | 6.28 | > 50 | 5.52 | > 7 | O=C(COc1cc(O)c2c(=O)cc(-c3ccccc3)oc2c1)OCc1cc(-c2ccc(Cl)c(Cl)c2)n(-c2ccccc2)n1 | 233
26 | 1.66 | 15.6 | 22.2 | 2.04 | 42 | 17 | 25.3 | O=C(COc1cc(O)c2c(=O)cc(-c3ccccc3)oc2c1)OCc1cc(-c2ccc([N+](=O)[O-])cc2)n(-c2ccccc2)n1 | 192
